# In ChEMBL document CHEMBL6134784, “Furoxan-piplartine hybrids as effective NO donors and ROS inducers in PC3 cancer cells: design, synthesis, and biological evaluation” (RSC Med Chem, 2024):
# Active and inactive are the calls of the source. The rule behind the calls is not given here.
# Key:
# PC-3 [1] = experiment: Induction of morphological changes in human PC-3 cells assessed as loss of adhesion at 0.24 uM measured after 24 hrs by phase contrast microscopy; format: functional, cell-based
# Summary of the method: (§1)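 PC3 cells were seeded at 1×10^5 per well in 6-well plates and treated after 24 h, with or without 1 mM N-acetyl-L-cysteine. The same observation field was imaged by phase contrast microscopy at 1, 2, 3, 4 and 24 h. DMSO vehicle served as control.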
# PC-3 [2] = experiment: Induction of morphological changes in human PC-3 cells assessed as loss of adhesion at 0.24 uM measured after 24 hrs in presence of antioxidant N-acetyl-L-cysteine by phase contrast microscopy; format: functional, cell-based; summary of the method: as §1
# PC-3 [3] = experiment: Induction of morphological changes in human PC-3 cells assessed as reduction in cell density at 0.24 uM measured after 24 hrs in presence of antioxidant N-acetyl-L-cysteine by phase contrast microscopy; format: functional, cell-based; summary of the method: as §1
# PC-3 [4] = experiment: Induction of ROS generation in human PC-3 cells at 0.24 uM measured after 30 mins by CellROX reagent based flow cytometry; format: functional, cell-based
# Summary of the method: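 PC3 seeded 1×10^5 per well in 6-well plates, after 24 h treated together with CellROX green (5 μM final) for 30 min at 37 °C; 0.1% DMSO negative control, 1 mM H2O2 positive control. Cells collected and CellROX-positive fraction measured by flow cytometry.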
# PC-3 [5] = experiment: Induction of ROS generation in human PC-3 cells at 0.24 uM measured after 30 mins by CellROX reagent based confocal microscopy; format: functional, cell-based
# Summary of the method: (§2)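 Confocal ROS imaging of PC3: cells loaded with 2.5 μM CellROX green plus 0.5 μM MitoTracker Red for 30 min at 37 °C, washed three times in PBS, imaged immediately; DMSO vehicle and H2O2 controls.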
# PC-3 [6] = experiment: Cell cycle arrest in human PC-3 cells assessed as accumulation of cells at sub-G1 phase at 0.24 uM measured after 3 hrs by propidium iodide staining based flow cytometry (reference value: 0.75 +/- 0.21%); format: functional
# Summary of the method: (§3)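 PC3 cells seeded 1×10^5 per well in 6-well plates, exposed 3 h, with or without 1 mM N-acetyl-L-cysteine pretreatment; vehicle 0.1% DMSO. Harvested with trypsin-EDTA, fixed in 75% ethanol in PBS at 4 °C for 30 min, stained 1 h with RNase (1.5 mg mL^-1) and propidium iodide (90 μg mL^-1); DNA content by flow cytometry. Phase fractions compared with control by ANOVA/Tukey.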
# PC-3 [7] = experiment: Induction of apoptosis in human PC-3 cells assessed as necrotic cells at 0.24 uM measured after 6 hrs by Alexa Fluor 488-annexin V/propidium iodide staining based flow cytometry (reference value: 1.28%); format: functional
# PC-3 [8] = experiment: Induction of apoptosis in human PC-3 cells assessed as effect on BAX gene expression at 0.24 uM measured after 3 hrs by qPCR analysis; format: functional, cell-based
# Summary of the method: (§4)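 Seeded 1×10^5 cells per well in 6-well plates; PC3 treated 3 h. Total RNA extracted, qPCR; each target normalized to reference gene (β-actin) by efficiency-corrected ΔΔCt (Pfaffl) against a control calibrator sample, efficiencies from amplification profiles. Mean ± SEM of four independent experiments.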
# PC-3 [9] = experiment: Induction of apoptosis in human PC-3 cells assessed as effect on BCL2 gene expression at 0.24 uM measured after 3 hrs by qPCR analysis; format: functional, cell-based; summary of the method: as §4
# PC-3 [10] = experiment: Cytotoxicity against human PC-3 cells assessed as cell growth inhibition at 0.05 uM measured after 48 hrs by CCK-8 assay relative to control; format: functional; settings: read-out: GI
# Summary of the method: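 PC3 at 1×10^4 cells per well attached 24 h, pretreated 1 h with carboxy-PTIO (0, 0.50, 3.13, 6.25, 12.50, 25, 50 μM), then compound added for 48 h; washed three times with PBS, growth read by CCK-8 as percent inhibition versus control cells; two experiments in triplicate.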
# PC-3 [11] = experiment: Induction of morphological changes in human PC-3 cells assessed as cell rounding at 0.05 uM measured after 24 hrs in presence of antioxidant N-acetyl-L-cysteine by phase contrast microscopy; format: functional, cell-based; summary of the method: as §1
# PC-3 [12] = experiment: Induction of morphological changes in human PC-3 cells assessed as reduction in cell density at 0.05 uM measured after 24 hrs in presence of antioxidant N-acetyl-L-cysteine by phase contrast microscopy; format: functional, cell-based; summary of the method: as §1
# PC-3 [13] = experiment: Effect on NFE2L2 gene expression in human PC-3 cells at 0.05 uM measured after 3 hrs by qPCR analysis; format: functional, cell-based; summary of the method: as §4
# PC-3 [14] = experiment: Induction of ROS generation in human PC-3 cells at 0.05 uM measured after 30 mins by CellROX reagent based confocal microscopy; format: functional, cell-based; summary of the method: as §2
# PC-3 [15] = experiment: Induction of mitochondrial membrane potential loss in human PC-3 cells at 0.05 uM measured after 30 mins by MitoTracker Red based confocal microscopy; format: functional, cell-based
# Summary of the method: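 Confocal imaging of PC3 cells loaded with CellROX Green (2.5 μM) and MitoTracker Red (0.5 μM) for 30 min at 37 °C, then three PBS washes and immediate capture. The MitoTracker dye stains intact mitochondria and diffuses out when membrane potential drops. Vehicle 0.1% DMSO served as negative control and 1 mM H2O2 as positive control.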
# PC-3 [16] = experiment: Cell cycle arrest in human PC-3 cells assessed as reduction in cell accumulation at G0/G1 phase at 0.05 uM measured after 3 hrs by propidium iodide staining based flow cytometry; format: functional; summary of the method: as §3
# PC-3 [17] = experiment: Cell cycle arrest in human PC-3 cells assessed as increase in cell accumulation at G2/M phase at 0.05 uM measured after 3 hrs by propidium iodide staining based flow cytometry; format: functional; summary of the method: as §3
# PC-3 [18] = experiment: Cell cycle arrest in human PC-3 cells assessed as reduction in cell accumulation at S phase in presence of antioxidant N-acetyl-L-cysteine at 0.05 uM measured after 3 hrs by propidium iodide staining based flow cytometry; format: functional; summary of the method: as §3
# PC-3 [19] = experiment: Cell cycle arrest in human PC-3 cells assessed as down regulation of cyclin D1 expression at 0.05 uM measured after 3 hrs by Western blot analysis; format: functional, cell-based
# Summary of the method: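 Western blot: PC3 seeded 1×10^7 per 100 mm dish, treated 3 h or 6 h, lysed in RIPA with protease/phosphatase inhibitors; 50 μg protein on 12% SDS-PAGE, PVDF transfer, 5% milk block, anti-cyclin D1 (1:1000) overnight at 4 °C, HRP anti-rabbit secondary, β-actin loading control, ECL detection and band densitometry; two independent experiments.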
# PC-3 [20] = experiment: Induction of apoptosis in human PC-3 cells assessed as late apoptotic cells at 0.05 uM measured after 6 hrs by Alexa Fluor 488-annexin V/propidium iodide staining based flow cytometry (reference value: 3.37%); format: functional
SMILES,Activity (PC-3 [1]),Activity (PC-3 [2]),Activity (PC-3 [3]),Activity (PC-3 [4]),Activity (PC-3 [5]),Activity (PC-3 [6]),Activity (PC-3 [7]),Activity (PC-3 [8]),Activity (PC-3 [9]),inhibition of growth at 0.05 µM (PC-3 [10]),Activity (PC-3 [11]),Activity (PC-3 [12]),Activity (PC-3 [13]),Activity (PC-3 [14]),Activity (PC-3 [15]),Activity (PC-3 [16]),Activity (PC-3 [17]),Activity (PC-3 [18]),Activity (PC-3 [19]),Activity (PC-3 [20])
COc1cc(/C=C/C(=O)N2CCC=CC2=O)cc(OC)c1OCCCOc1no[n+]([O-])c1S(=O)(=O)c1ccccc1,Active; Partial Loss Of Adhesion Observed,inactive,inactive,Active,Active,7.6%,0.81%,inactive,inactive,,,,,,,,,,,
COc1cc(/C=C/C(=O)N2CCC=CC2=O)cc(OC)c1OCCCCCCCCCCCCOc1no[n+]([O-])c1S(=O)(=O)c1ccccc1,,,,,,,,,,65%,inactive,inactive,Active,Active,Active,Active; Significant Reduction Observed,Active,Active,Active,81.12%
